Calls of active or inactive are those of the source.
Legend:
[1] = target: T1, Adrenergic receptor alpha-1 (Rattus norvegicus, UniProt P15823+P23944+P43140); experiment: Displacement of [3H]prazosin from alpha1 adrenergic receptor in rat cerebral cortex by liquid scintillation counting; type: tissue-based
T1 sequence (P15823 whole entry): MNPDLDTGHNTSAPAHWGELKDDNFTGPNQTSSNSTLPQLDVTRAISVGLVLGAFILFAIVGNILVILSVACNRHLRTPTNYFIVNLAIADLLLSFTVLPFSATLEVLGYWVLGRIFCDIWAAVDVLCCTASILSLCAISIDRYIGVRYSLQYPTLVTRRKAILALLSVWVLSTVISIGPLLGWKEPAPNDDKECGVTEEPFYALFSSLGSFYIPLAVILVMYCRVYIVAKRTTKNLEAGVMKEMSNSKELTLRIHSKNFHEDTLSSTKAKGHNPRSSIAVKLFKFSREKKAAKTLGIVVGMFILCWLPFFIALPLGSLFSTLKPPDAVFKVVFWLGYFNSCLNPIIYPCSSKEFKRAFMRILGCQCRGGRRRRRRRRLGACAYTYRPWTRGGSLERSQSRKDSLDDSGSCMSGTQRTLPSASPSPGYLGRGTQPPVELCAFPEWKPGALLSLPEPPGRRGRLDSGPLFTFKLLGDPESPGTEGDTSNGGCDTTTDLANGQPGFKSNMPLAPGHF
T1 sequence (P23944 whole entry): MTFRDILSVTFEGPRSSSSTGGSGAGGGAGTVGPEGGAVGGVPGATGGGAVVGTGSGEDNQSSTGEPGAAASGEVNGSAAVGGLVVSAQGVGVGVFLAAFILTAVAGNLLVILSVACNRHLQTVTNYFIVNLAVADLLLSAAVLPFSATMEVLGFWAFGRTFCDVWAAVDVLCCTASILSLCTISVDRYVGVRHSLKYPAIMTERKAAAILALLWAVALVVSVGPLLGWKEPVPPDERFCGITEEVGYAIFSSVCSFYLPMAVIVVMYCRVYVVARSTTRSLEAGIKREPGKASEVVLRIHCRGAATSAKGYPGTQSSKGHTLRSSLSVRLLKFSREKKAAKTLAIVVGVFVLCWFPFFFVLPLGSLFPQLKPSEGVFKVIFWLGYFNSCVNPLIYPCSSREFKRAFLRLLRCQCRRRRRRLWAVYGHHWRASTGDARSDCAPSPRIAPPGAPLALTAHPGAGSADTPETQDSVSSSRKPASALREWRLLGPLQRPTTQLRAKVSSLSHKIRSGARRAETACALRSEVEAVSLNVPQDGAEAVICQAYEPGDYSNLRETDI
T1 sequence (P43140 whole entry): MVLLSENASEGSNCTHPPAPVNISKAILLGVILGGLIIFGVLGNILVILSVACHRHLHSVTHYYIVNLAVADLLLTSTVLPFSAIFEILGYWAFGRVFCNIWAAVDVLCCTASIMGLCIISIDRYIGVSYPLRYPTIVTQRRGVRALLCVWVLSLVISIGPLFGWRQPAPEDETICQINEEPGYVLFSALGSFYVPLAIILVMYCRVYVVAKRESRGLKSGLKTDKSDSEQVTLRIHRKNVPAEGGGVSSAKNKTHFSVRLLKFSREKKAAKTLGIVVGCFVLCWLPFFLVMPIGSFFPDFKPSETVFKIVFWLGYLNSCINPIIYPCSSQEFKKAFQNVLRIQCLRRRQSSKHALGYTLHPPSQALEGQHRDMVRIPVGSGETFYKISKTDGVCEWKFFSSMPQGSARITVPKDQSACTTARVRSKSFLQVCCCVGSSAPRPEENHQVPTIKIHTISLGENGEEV
Outline: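 Rat cerebral cortex was homogenized in ice-cold 50 mM Tris–HCl pH 7.6, centrifuged 20 000 × g for 20 min at 0–4 °C, and washed once more. Membranes were incubated with [3H]prazosin 0.2 nM and seven to eight compound concentrations (10^-11–10^-4 M), with phentolamine defining nonspecific binding. Bound ligand was filtered on glass fiber and counted by liquid scintillation. Runs were in duplicate, and Ki was calculated by Cheng–Prusoff.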

Rattus norvegicus [2] = experiment: Antiarrhythmic activity against adrenaline-induced arrhythmia in iv dosed rat assessed as inhibition of cardiac rhythm disturbance administered 15 mins before adrenaline challenge; type: functional; conditions: Heart
Outline: (§1)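 Rats anaesthetized with thiopental 60 mg/kg ip received the compound i.v. 15 min before an i.v. adrenaline challenge. Rhythm disturbances were recorded for 15 min after adrenaline. Activity was defined as absence of premature beats and inhibition of disturbances versus controls. ED50 values, with confidence limits, were derived by Litchfield–Wilcoxon from three groups of six animals.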

Rattus norvegicus [3] = experiment: Hypotensive activity in Wistar rat assessed as reduction in epinephrine-induced blood pressure response at 5 mg/kg; type: functional, organism-based; design: dose 5 mg/kg
Outline: (§2)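 In anaesthetized rats, pressor responses were evoked by i.v. epinephrine, norepinephrine or methoxamine. Blood pressure was recorded through a heparin-saline-filled cannula in the carotid artery.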

Rattus norvegicus [4] = experiment: Hypotensive activity in Wistar rat assessed as reduction in norepinephrine-induced blood pressure response at 5 mg/kg; type: functional, organism-based; design: dose 5 mg/kg; outline: as §2
Rattus norvegicus [5] = experiment: Hypotensive activity in Wistar rat assessed as reduction in methoxamine-induced pressure response at 5 mg/kg; type: functional, organism-based; design: dose 5 mg/kg; outline: as §2
Rattus norvegicus [6] = experiment: Antiarrhythmic activity against adrenaline-induced arrhythmia in iv dosed rat assessed as reduction in mortality rate administered 15 mins before adrenaline challenge; type: functional, organism-based; conditions: Heart; outline: as §1
Rattus norvegicus [7] = experiment: Antiarrhythmic activity against adrenaline-induced arrhythmia in iv dosed rat assessed as reduction in supraventricular extrasystole administered 15 mins before adrenaline challenge; type: functional, organism-based; conditions: Heart; outline: as §1
Rattus norvegicus [8] = experiment: Antiarrhythmic activity against adrenaline-induced arrhythmia in iv dosed rat assessed as reduction in ventricular extrasystole administered 15 mins before adrenaline challenge; type: functional, organism-based; conditions: Heart; outline: as §1
Rattus norvegicus [9] = experiment: Antiarrhythmic activity against adrenaline-induced arrhythmia in iv dosed rat assessed as reduction in bigeminy administered 15 mins before adrenaline challenge; type: functional, organism-based; conditions: Heart; outline: as §1
Rattus norvegicus [10] = experiment: Antiarrhythmic activity against adrenaline-induced arrhythmia in rat assessed as reduction in reflex bradycardia at 5 mg/kg, iv administered 15 mins before adrenaline challenge; type: functional, organism-based; design: dose 5 mg/kg; conditions: Heart
Outline: (§3)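 Rats anaesthetized with thiopental 60 mg/kg ip were dosed i.v. 15 min before an i.v. adrenaline challenge. Cardiac rhythm disturbances (bradycardia, extrasystoles, bigeminy, blocks) were recorded for 15 min after adrenaline and compared with controls.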

Rattus norvegicus [11] = experiment: Antiarrhythmic activity against adrenaline-induced arrhythmia in rat assessed as reduction in supraventricular extrasystole at 5 mg/kg, iv administered 15 mins before adrenaline challenge; type: functional, organism-based; design: dose 5 mg/kg; conditions: Heart; outline: as §3
Rattus norvegicus [12] = experiment: Antiarrhythmic activity against adrenaline-induced arrhythmia in rat assessed as reduction in ventricular extrasystole at 5 mg/kg, iv administered 15 mins before adrenaline challenge; type: functional, organism-based; design: dose 5 mg/kg; conditions: Heart; outline: as §3
Rattus norvegicus [13] = experiment: Antiarrhythmic activity against adrenaline-induced arrhythmia in rat assessed as reduction in bigeminy at 5 mg/kg, iv administered 15 mins before adrenaline challenge; type: functional, organism-based; design: dose 5 mg/kg; conditions: Heart; outline: as §3
Rattus norvegicus [14] = experiment: Antiarrhythmic activity against adrenaline-induced arrhythmia in rat assessed as reduction in cardiac block at 5 mg/kg, iv administered 15 mins before adrenaline challenge; type: functional, organism-based; design: dose 5 mg/kg; conditions: Heart; outline: as §3
Rattus norvegicus [15] = experiment: Hypotensive activity in normotensive Wistar rat assessed as systolic blood pressure at 5 mg/kg, iv after 10 mins (Rvb=141.3 +/- 6.4 mmHg); type: functional, Artery
Rattus norvegicus [16] = species: Rattus norvegicus; experiment: Hypotensive activity in Wistar rat assessed as reduction in epinephrine-induced systolic blood pressure response; type: functional, organism-based; conditions: Artery; outline: as §2
Rattus norvegicus [17] = species: Rattus norvegicus; experiment: Hypotensive activity in Wistar rat assessed as reduction in norepinephrine-induced systolic blood pressure response; type: functional, organism-based; conditions: Artery; outline: as §2
Rattus norvegicus [18] = species: Rattus norvegicus; experiment: Hypotensive activity in Wistar rat assessed as reduction in methoxamine-induced systolic blood pressure response; type: functional, organism-based; conditions: Artery; outline: as §2

SMILES | pKi [1] | ED50 (Rattus norvegicus [2]) | Activity (Rattus norvegicus [3]) | Activity (Rattus norvegicus [4]) | Activity (Rattus norvegicus [5]) | Activity (Rattus norvegicus [6]) | Activity (Rattus norvegicus [7]) | Activity (Rattus norvegicus [8]) | Activity (Rattus norvegicus [9]) | Activity (Rattus norvegicus [10]) | Activity (Rattus norvegicus [11]) | Activity (Rattus norvegicus [12]) | Activity (Rattus norvegicus [13]) | Activity (Rattus norvegicus [14]) | Activity (Rattus norvegicus [15]) | Activity (Rattus norvegicus [16]) | Activity (Rattus norvegicus [17]) | Activity (Rattus norvegicus [18])
COc1ccccc1N1CCN(CC(O)CN2CCC(c3ccccc3)(c3ccccc3)C2=O)CC1.Cl.Cl (centres undefined) | 6.8 | 2.05 mg/kg | Active | Active | Active | Active | Active | Active | Active |  |  |  |  |  |  |  |  | 
Cc1ccccc1N1CCN(CC(O)CN2CCC(c3ccccc3)(c3ccccc3)C2=O)CC1.Cl.Cl (centres undefined) | 6.69 | 1.4 mg/kg | Active | Active | Active | Active |  |  |  | Active | Active | Active | Active | Active | 133.7 mmHg |  |  | 
Cl.Cl.O=C1N(CC(O)CN2CCN(c3ccccc3C(F)(F)F)CC2)CCC1(c1ccccc1)c1ccccc1 (centres undefined) | 5.89 | 3.9 mg/kg |  |  |  | Active | Active | Active | Active |  |  |  |  |  |  | inactive | inactive | inactive
COc1ccc(N2CCN(CC(O)CN3CCC(c4ccccc4)(c4ccccc4)C3=O)CC2)cc1.Cl.Cl (centres undefined) | 5.36 |  |  |  |  |  |  |  |  |  |  |  |  |  |  | inactive | inactive | inactive
Cl.Cl.O=C1N(CC(O)CN2CCN(c3ccccc3)CC2)CCC1(c1ccccc1)c1ccccc1 (centres undefined) | 6.74 | 1.9 mg/kg | Active | Active | Active | Active | Active | Active | Active |  |  |  |  |  |  |  |  | 
CCOc1ccccc1N1CCN(CC(O)CN2CCC(c3ccccc3)(c3ccccc3)C2=O)CC1.Cl.Cl (centres undefined) | 7.28 | 1.1 mg/kg | Active | Active | Active | Active |  |  |  | Active | Active | Active | Active | Active |  |  |  | 
